# Assay outcomes (PubChem BioAssay)
# Only some compounds are listed: those with a hit (about 2.5% of all), similar ones and a draw of the others.
# IMP-1 inhibitor – blocks Pseudomonas aeruginosa IMP-1 metallo-beta-lactamase; purified IMP-1, nitrocefin hydrolysis, epi-absorbance fluorescence; inhibition, % at 5.6 µM; 290,000 compounds, 0.45% hits;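 active = inhibition above the mean plus 3 SD of all compounds in the same screening run, cut at about 4.5% in these data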;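 also: 0% = IMP-1 with DMSO and 100% = DMSO wells lacking enzyme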
#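 assay system = purified recombinant IMP-1 metallo-beta-lactamase enzyme | schedule = 15 min preincubation plus 25 min reaction at 25 °C | signal = Epi-absorbance fluorescence, 480 nm excitation, 530 nm emission | read-out basis = percent inhibition from optical density relative to buffer-blank wells | controls = IMP-1 with DMSO as 0%, enzyme-free DMSO as 100%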
# dFosB act – activators of mouse delta FosB homodimer; P13346; purified delta FosB, TAMRA-CDK5 oligo fluorescence polarization; percent of positive-control signal above neutral wells; activation, % at 25 µM; 340,000 compounds, 0.99% hits;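 active = mean activation above about 17%, with every replicate also reaching it, limit read from the data, passing the limit was not always enough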
# VIM-2 inhibitor – inhibitors of Pseudomonas aeruginosa VIM-2 metallo-beta-lactamase | inhibition, % at 5.6 µM | purified VIM-2, nitrocefin hydrolysis, epi-absorbance fluorescence | 290,000 compounds, 0.89% hits | AID 1527;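 active = inhibition above the mean of all tested compounds plus 3 SD, cutoff set per screening run, cut at about 7.5% in these data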;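 also: red hydrolysis product quenches plate fluorescence so inhibitors raise well fluorescence; 0% = enzyme with DMSO and 100% = DMSO without enzyme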
# HTR2A ag – activates the mouse 5-HT2A serotonin receptor | 360,000 compounds, 0.66% hits | AID 624169 | CHO-K1 mHTR2A beta-arrestin complementation, luminescence; percent of 30 µM serotonin response | activation, % at 7.6 µM | P35363;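 active = activation above a run cutoff, the mean activation of all tested compounds plus 3 SD, cut at about 14% in these data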;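 also: 0% = plate median of compound wells and 100% = 30 µM serotonin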
# MOR ag counter – counter-screen for mouse HTR2A agonists: human mu opioid receptor agonists | shares compounds with HTR2A ag | U2OS OPRM1 beta-arrestin PathHunter, luminescence; DMSO 0%, DAMGO 9.3 µM 100% | activation, % at 9.3 µM | 2,300 compounds, 5.3% hits | AID 624380;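 active = mean activation above the mean of DMSO-only wells plus 3 SD, cut at about 0.5% in these data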
# Target sequence (P35372 whole entry, looked up): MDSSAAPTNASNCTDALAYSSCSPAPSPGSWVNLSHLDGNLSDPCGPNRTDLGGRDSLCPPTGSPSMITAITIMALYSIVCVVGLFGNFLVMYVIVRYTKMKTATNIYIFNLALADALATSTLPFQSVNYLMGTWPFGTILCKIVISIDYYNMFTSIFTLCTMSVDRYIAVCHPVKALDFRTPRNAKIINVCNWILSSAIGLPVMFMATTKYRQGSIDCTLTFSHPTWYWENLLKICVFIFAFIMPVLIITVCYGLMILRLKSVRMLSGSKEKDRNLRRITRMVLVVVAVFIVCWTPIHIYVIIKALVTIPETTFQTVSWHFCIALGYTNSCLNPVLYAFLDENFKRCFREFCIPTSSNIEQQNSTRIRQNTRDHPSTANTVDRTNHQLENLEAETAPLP
# HTR2A ag conf – mouse HTR2A agonism confirmed. activation, % at 7.6 µM. 2,300 compounds, 19% hits. CHO-K1 PathHunter beta-arrestin recruitment, luminescence; DMSO 0%, 30 µM serotonin 100%. AID 624381. shares compounds with HTR2A ag;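 active = mean activation across triplicates above the hit threshold derived in the original primary screen, cut at about 15% in these data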
# An asterisk follows results filed as active; . = no result shown.
SMILES,IMP-1 inhibitor,dFosB act,VIM-2 inhibitor,HTR2A ag,MOR ag counter,HTR2A ag conf
CCC(=O)Nc1nnc(SCc2cccc(F)c2)s1,-2,0,1,21*,-1,-5
O=C(NCc1ccc2[nH]c3c(c2c1)CCCC3)N1CCOCC1,-1,.,0,.,.,.
CCCN1CCN(C(=S)Nc2ccc(S(N)(=O)=O)cc2)CC1,-2,2,-2,16*,-1,-1
CCOC(=O)N1CCN(C(c2ccc(F)cc2)c2sc3nc(C)nn3c2O)CC1 (stereo not drawn),-3,0,-4,32*,-1,-3
CCOC(=O)C1CCN(Cc2cccc(Oc3ccc(Cl)cc3)c2)CC1,-2,-6,-2,20*,0,70*
CCOc1ccc(C2=Nn3c(nnc3-c3ccco3)SC2)cc1,-3,-13,2,1,.,.
COc1cccc(NC(=O)CN(C)C(=O)CCNC(=O)c2ccccc2OC)c1,.,-4,.,-2,.,.
COc1ccc(-c2cc(C(F)(F)F)nc(N3CCCCCC3)n2)cc1,-3,0,-2,-1,.,.
Cc1cc(OC(C)C(=O)NCC2CCCO2)cc(C)c1Cl (stereo not drawn),-2,-1,-2,15*,-1,-4
O=C(NC1(N2CCOCC2)CC1)c1ccc(Cl)cc1,0,7,1,15*,-1,-2
COc1cc(OC)c2c(C)cc(=O)oc2c1C(CCN1CCN(c2ccccc2)CC1)c1ccc2c(c1)OCO2 (stereo not drawn),.,-3,.,21*,-1,72*
CCc1ccccc1Nc1nn2c(=O)c3ccc(C(=O)NCc4ccccn4)cc3nc2s1,-3,-11,-2,6,.,.
C[C@@]12CCC3[C@@](CCC4[C@@]3(C)CCC[C@@]4(C)C(=O)N3CCCCC3)(CC1=O)C2 (stereo partly drawn),.,6,.,14*,0,-5
O=C(CC1Sc2ccccc2NC1=O)NCc1ccccc1 (stereo not drawn),-1,12,1,4,.,.
Cc1noc(C)c1S(=O)(=O)NC(=O)C1(C)CCN1C(=O)c1ccccc1CCc1ccccc1 (stereo not drawn),.,.,.,-3,.,.
CN1CCc2cccc3c2[C@@H]1Cc1ccc(O)c(O)c1-3,-3,5,2,38*,0,97*
CC(OC(=O)CCCN=C1NS(=O)(=O)c2ccccc21)C(=O)Nc1ccccc1F (stereo not drawn),.,-1,.,25*,-1,-4
CCOP(=O)(OCC)C(Nc1ccc(C(=O)O)cc1)c1ccccc1 (stereo not drawn),-2,-4,1,6,.,.
CC[C@]12c3[nH]c4cc(CCC(=O)N(C)C)ccc4c3CCN1C(=O)[C@@H](CC(=O)NC(C)(C)C)C[C@@H]2C(=O)N1CCN(C(=O)c2ccco2)CC1,.,-5,.,-2,.,.
CC(CCc1ccccc1)NC(=O)N1CCOCC1 (stereo not drawn),-1,4,-1,-3,.,.
COc1ccc2oc(C(=O)Nc3nc4ccccc4[nH]3)c(C)c2c1,-4,8,-4,149*,0,56*
CC(C)Sc1cc(N2CCOCC2)nc(-c2ccc(Cl)cc2)n1,-2,3,-2,14*,0,9
CCOC(=O)[C@]12CCCC=C1N(Cc1cccc3ccccc13)C(=O)[C@H](CC(=O)N1CCC(c3ccccc3)CC1)C2,.,.,.,17*,-1,-2
Cc1cc(OC(C)C(=O)N(Cc2ccco2)C2CCS(=O)(=O)C2)cc(C)c1Cl (stereo not drawn),-2,-6,-2,17*,-1,-1
C#CC1(O)CCC2C3CCc4cc(O)cc(C)c4C3CCC21C (stereo not drawn),.,-6,.,-2,.,.
SMILES,IMP-1 inhibitor,dFosB act,VIM-2 inhibitor,HTR2A ag,MOR ag counter,HTR2A ag conf
CC(=O)c1ccc(NC(=O)CSc2nnc(NC(=O)C3CC3)s2)cc1,-2,14,-2,3,.,.
COc1ccc(OCCNC(=O)C2(C)CCN2Cc2ccc3ccccc3c2)cc1 (stereo not drawn),.,.,.,-3,.,.
Cc1cc(/C=C(\C#N)C(=O)NC2CCCCCC2)c(C)n1C,-2,-3,-4,18*,0,3
CCOCCn1c(CN2CCN(CC)CC2)nc2c1c(=O)n(C)c(=O)n2C,1,2,2,48*,0,-1
CC(C)Cn1c(SCC(=O)NCCCN2CCCC2=O)nc2ccccc21,.,0,.,16*,-1,-5
O=C(Nc1ccccc1)C(=O)c1c[nH]c2ccccc12,-3,1,-3,-2,.,.
CCN(C(=O)CSc1nnc(-c2ccccc2Cl)n1N)c1c(N)n(Cc2ccccc2)c(=O)[nH]c1=O,.,-3,.,1,.,.
FC(F)(F)c1ccc(C2Nc3cccc4cccc(c34)N2)cc1,-4,-2,0,1,.,.
COc1ccccc1N1CCN(C(=O)COc2ccc(S(=O)(=O)NC(C)C)cc2)CC1,-3,-5,-1,15*,-1,-2
OC(COc1ccc(OCC(O)CN2CCCCC2)cc1)CN1CCCCC1 (stereo not drawn),1,2,1,17*,-1,-4
O=S(=O)(NC1=NCCCCC1)c1cc(F)ccc1F,.,7,.,22*,-1,2
NC1=C(Cl)C(=O)c2ccccc2C1=O,.,-4,.,17*,0,-3
S=c1[nH]nc(CN2CCCC2)n1Cc1ccccc1,-3,-9,1,1,.,.
CC(C)c1cc(C(=O)N2CCCC(Nc3ccc(F)cc3)C2)nc(N)n1 (stereo not drawn),-2,-11,-1,16*,0,0
Cc1[nH]c2ccccc2c1NC(=O)CN1CCN(C(=O)c2ccco2)CC1,-4,.,-3,22*,-1,81*
CCC1(C)CC(CC(=O)O)(c2ccccc2OC)CCO1 (stereo not drawn),-5,3,-2,15*,0,1
Cc1ccc(-c2n[nH]c(=O)c3ccccc23)cc1S(=O)(=O)NCCO,-1,-5,1,-1,.,.
CCc1nc2ccc(C(=O)Nc3cccc(OCC(=O)N(C)C)c3)cn2c1N(C)Cc1ccc(OC)cc1,.,.,.,-1,.,.
CCOC(=O)c1ccc(S(=O)(=O)N2CCN(C(=O)c3cccc(S(=O)(=O)N4CC(C)OC(C)C4)c3)CC2)cc1 (stereo not drawn),.,-1,.,-4,.,.
COc1ccc(/C=N/NC(=O)CCc2nc3ccccc3[nH]2)cc1,-5,1,-5,16*,-1,-2
COCCCn1c(=O)c2ccccc2n(CC(=O)NC2CCCC2)c1=O,-4,-6,-2,2,.,.
CCOC(=O)[C@]12Cc3c(cc(OC)c(OC)c3OC)[C@H]1N(C1CCCCC1)C(=O)c1cc(OC)ccc12,.,.,.,-3,.,.
COc1ccc(Cl)cc1N1C(=O)CN(Cc2cc(OC)c(OC)c(OC)c2)C1=S,-1,-6,0,2,.,.
Cc1cccc(CN2CCN(c3ccccn3)CC2)c1,-1,-2,-2,32*,-1,92*
